H69AR inhibit = growth inhibitors of human H69AR lung tumor cells; AID 598; viability, % at 10 µM; H69AR lung tumor viability, ATP luminescence, 72 h; stronger effect = lower value; hit rate 6% among 85,000;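 active means viability at or below 40%; inactive means viability above 40%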;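 further: multidrug resistant small cell line overexpressing MRP-1 efflux transporter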
Jurkat viability = cytotoxicity toward Jurkat cells; Jurkat E6.1 viability, ATP luminescence, 48 h; inhibition, % at 4 µM; hit rate 1.2% among 56,000; AID 463;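 active means inhibition above the mean inhibition of all tested compounds plus 3 SD, cut at about 28% in these data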
E coli WT exp = growth inhibitors of E. coli BW25113 wild type; OD600 absorbance; growth inhibition, % at 100 µM; hit rate 0.15% among 98,000; AID 710;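 active means growth inhibition above about 50% at one test dose, limit read from the data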;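 further: growth measured after 20 h incubation at 37 °C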
Lung fibro prol = blocks proliferation of human lung fibroblasts | LL 47 human lung fibroblast viability, ATP luminescence; stronger effect = lower value | viability, % at 10 µM | hit rate 1.1% among 85,000;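 active means viability at or below 50% in the single dose screen; inactive means viability above 50%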;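 further: compound exposure lasted 72 h before the ATP readout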
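Material: human LL 47 lung fibroblast cells; quantity: 1,150 cells/well; medium: IMEM plus 15% FBS; doses: 0.1% DMSO in all compound wells; timing: overnight attachment after seeding, then 72 h compound exposure at 37 °C; detection: CellTiter-Glo luminescence; measure: % viability of median cell-only signal; controls: cell-only wells, no compound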
Ecoli tolC = E. coli tolC mutant growth inhibition. E. coli BW25113 tolC mutant growth, OD615. growth inhibition, % at 10 µM (by protocol). hit rate 2.2% among 65,000. AID 573;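 active means growth inhibition at or above a cutoff equal to the mean over every tested compound plus 3 SD, cut at about 60% in these data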;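 further: growth measured after 20 h incubation at 37 °C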
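Material: E. coli BW25113 ΔtolC::kan, tolC deletion mutant strain. Measure: percent growth inhibition. Schedule: 37 °C, 20 h exposure. Doses: single-point testing at 10 µM. Signal: A615 absorbance measurement. Buffer or medium: kanamycin-containing LB broth (50 µg/mL).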
HUVEC inhibit = inhibitors of human endothelial cell proliferation; HUVEC proliferation, CellTiter-Glo luminescence, 72 h; stronger effect = lower value; viability, % at 10 µM (by protocol); hit rate 1.1% among 86,000; AID 648;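 active means viability at or below 30%; inactive means viability above 30%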
A number is an active result; – = inactive; · = no result given. This is a sample that favours compounds with a hit; in the whole collection about 6.4% have one here.

SMILES	H69AR inhibit	Jurkat viability	E coli WT exp	Lung fibro prol	Ecoli tolC	HUVEC inhibit
Oc1ccccc1-c1nc(NCC2CCCO2)c2ccccc2n1 (configuration not stated)	36	–	–	–	66	–
Cc1ccc(C2CC(c3cccs3)=NN2C(=O)CSC2=NN3CCCC(=O)N=C3S2)cc1 (configuration not stated)	11	·	–	–	·	–
CCN(CC)c1ccc(C(=O)Nc2cccc(F)c2)cc1	25	–	–	–	62	–
O=C1CCCC2=C1C1c3ccccc3C(=O)N1c1ccc(C(=O)c3ccccc3)cc1N2 (configuration not stated)	21	·	·	–	·	–
Cc1cc(C)nc(N2CCCC(C(=O)NC(C)CCc3ccco3)C2)n1 (configuration not stated)	–	–	–	–	–	–
CCn1c(C(=O)NCc2cccnc2)cc2sc(Cl)cc21	·	–	–	·	–	·
COC(=O)c1cncc(O)c1	–	·	–	–	·	–
Cc1c(Cc2c(Cl)cccc2Cl)c(=O)ccn1C(C)c1ccccc1 (configuration not stated)	·	·	–	·	·	·
CN(CC1CCCO1)S(=O)(=O)c1ccc(C(=O)Nc2nc(-c3ccccn3)cs2)cc1 (configuration not stated)	–	52	–	42	–	–
COc1ccc(C2c3c(-c4cc(Cl)c(C)cc4O)n[nH]c3C(=O)N2Cc2cccnc2)cc1OC (configuration not stated)	–	–	–	–	–	–
COc1ccccc1N1CCN(CC(=O)c2c(C)[nH]c3cc(C)ccc23)CC1	37.5	–	–	–	–	–
CCc1cccc(NC(=O)CSCc2cc(=O)[nH][nH]2)c1	–	·	–	–	·	–
Cn1c(SCC(=O)N2CCOCC2)nc(O)cc1=O	–	·	–	–	·	–
N#CCC(=O)N1CCn2c1nc1ccccc12	–	–	–	–	–	–
CCOc1ccc(/C=C/C2=Cc3c(sc(NC(=O)CSc4n[nH]c(N)n4)c3C#N)C(C)(C)C2)cc1	1.8	·	–	48	·	3.6
CCN(CC)c1ccc(NC(=O)c2cc(OC)cc(OC)c2)c(C)c1	25	94	–	–	–	–
O=C(NNC1=C(C(=O)C(F)(F)F)CCC1)c1ccccc1Cl	–	·	–	–	·	14.8
CCOC(=O)N1CCN(CC(=O)Nc2c(C(=O)OC)[nH]c3cc(C)ccc23)CC1	–	·	–	–	·	–
CC1(C)Cc2ccccc2C(NNC(=O)c2ccccn2)=N1	30	·	–	46	·	–
COC(=O)c1cc2c(C)nn(-c3ccccc3)c2s1	–	–	–	–	–	–
CC(C)(C)n1nnnc1C(c1cccs1)N(Cc1ccc(Cl)cc1)CC1CCCO1 (configuration not stated)	–	·	–	–	·	–
CCOC(=O)CCC(=O)N1CCOCCOCCN(C(=O)CCC(=O)OCC)CCOCCOCC1	–	·	–	–	·	–
Cc1cnc(NC(=O)c2cc3c(s2)CCCC3)s1	23.9	·	–	–	·	–
COc1ccccc1NC(=O)c1ccc(N)cc1	–	·	–	–	–	–
O=c1c2ccccc2nnn1CSc1nnc(COc2ccc(Cl)cc2)n1Cc1ccco1	–	–	–	–	–	–
SMILES	H69AR inhibit	Jurkat viability	E coli WT exp	Lung fibro prol	Ecoli tolC	HUVEC inhibit
O=C1C2C3C=CC(CO)(O3)C2C(=O)N1c1ccccc1-c1ccccc1 (configuration not stated)	3.9	61	–	8.3	–	–
COc1cccc(NC(=O)COC(=O)c2ccc(S(=O)(=O)NCc3ccco3)cc2)c1	·	·	–	·	·	·
O=C1c2cccc3c(O)ccc(c23)C(=O)N1Cc1ccccc1	·	·	–	·	·	·
Cc1ccccc1-c1cc(C(=O)Nc2sc(C(=O)OC(C)C)c(C)c2C#N)c2ccccc2n1	·	·	–	·	·	·
Cc1cc(C(=O)CSc2n[nH]c(N)n2)c(C)n1-c1ccccc1	·	·	–	·	·	·
CCOC(=O)c1c(NC(=O)CSc2nnc(C)s2)sc2c1CCC(CC)C2 (configuration not stated)	–	·	·	–	·	–
Cn1c(Oc2ccccc2NCc2cc(Br)ccc2O)cc(=O)n(C)c1=O	–	–	–	–	65	–
COc1ccc(C2CC(c3cccs3)=NN2C(=O)CSC2=NN3CCCC(=O)N=C3S2)cc1 (configuration not stated)	–	·	–	–	·	–
Cc1nn(-c2ccccc2)c2sc(C(=O)N(CC(=O)NC(C)(C)C)Cc3ccco3)cc12	–	–	–	–	74.9	–
COc1ccc(S(=O)(=O)n2cnc3cc(C)c(C)cc32)cc1C	–	–	–	–	77	–
O=C(NNc1cccc(Cl)n1)Nc1ccccc1Cl	·	·	–	·	·	·
COc1ccccc1C(=O)Nc1cc(Cl)ccc1O	–	·	–	–	–	–
COc1cc2c(cc1NC(=O)CSc1ccc(C)cc1)oc1ccccc12	·	·	–	·	·	·
Cc1ccc(-n2c(C)cc(C(=O)CSc3n[nH]c(N)n3)c2C)cc1	31.8	·	–	–	·	–
CCOC(=O)c1cccc(NC(=O)CSc2nc3ccccc3c(=O)n2CC)c1	40	–	–	–	–	–
CCOC(=O)C1=CN(c2cccc(F)c2)C=C(C(=O)OCC)C1c1cc(OC)c(O)c([N+](=O)[O-])c1	·	·	–	·	·	·
COc1ccc(-c2cc3nc4c(c(N5CCC6(CC5)OCCO6)n3n2)CCCC4)cc1	–	–	·	–	65	–
CCS(=O)(=O)c1ccc(-c2csc(-c3ccccc3)n2)c(Cl)c1Cl	·	·	–	·	·	·
O=C(Nc1ccc2oc(-c3ccccc3Cl)nc2c1)c1ncn[nH]1	–	–	–	–	–	–
COc1cc(CNc2ccccc2Oc2cc(=O)n(C)c(=O)n2C)cc(OC)c1OC	–	·	–	–	·	–
COc1cc(Nc2ccccc2Cl)c([N+](=O)[O-])nc1[N+](=O)[O-]	16.6	·	–	–	·	–
COc1ccc(-c2nn(-c3ccccc3)cc2C(=O)Nc2nccs2)cc1	23	·	–	–	·	–
CCOC(=O)c1cnc(-n2nc(C)cc2C)nc1NC1CCCCC1	1.1	–	–	·	100.0	–
Cc1csc(NC(=O)c2cc3c(s2)CCCC3)n1	–	·	–	–	·	–
COC(=O)c1ccc(/C=N\NC(=O)c2ccc(C)cc2Cl)cc1	·	·	–	·	·	·
SMILES	H69AR inhibit	Jurkat viability	E coli WT exp	Lung fibro prol	Ecoli tolC	HUVEC inhibit
CC1CCCN(c2ncnc3c2cnn3-c2ccc(Cl)cc2)C1 (configuration not stated)	·	–	·	·	96	·
CCC(C)(C)NC(=O)Cc1ccc(C)cc1	–	·	–	–	·	–
COc1cccc(-c2nc(-c3ccccn3)no2)c1OC	–	–	–	–	–	–
O=c1/c(=C\c2cccn2-c2ccccc2)sc2nc3ccccc3n12	28	·	–	–	–	–
Cc1cccc(NC(=O)CSc2nnc([C@@H](N)Cc3ccccc3)o2)c1C	–	·	–	–	·	–
CC(=O)N1c2ccccc2N(Cc2ccc(C)cc2C)C(=O)C1(C)C	23	95	–	46	–	–
Cc1cc(C)cc(-n2ccnc2SCC(=O)Nc2ccc3c(c2)OCCO3)c1	–	–	–	–	77	–
CCOC(=O)c1cc2sc(C)cc2n1CC(=O)NCCc1ccccc1	26.9	·	–	–	–	–
Cc1noc(C)c1CSc1nc2ccccc2c(=O)n1-c1ccc(Cl)cc1	14.5	·	–	–	·	–
O=c1c2ccccc2nnn1CSc1nc2cc(Cl)ccc2c(=O)n1Cc1ccco1	28	–	·	–	–	–
CCN(CC)S(=O)(=O)c1ccc(C(=O)OCn2nnc3ccccc3c2=O)cc1	–	–	–	–	–	–

From PubChem
